Measurements: ChEMBL document CHEMBL1139827, “Synthesis and pharmacological profile of serofendic acids A and B” (Bioorg Med Chem, 2007)
Calls of active or inactive are those of the source. The rule behind the calls is not given here.

Tests used:
[1] = Half life in Sprague-Dawley rat at 5 mg/kg, po; assay type: ADME, organism-based; parameters: dose 5 mg/kg, route oral; settings: in vivo
Summary of the method: (§1)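 Fasted SD rats (n = 3) dosed orally at 5 mg/kg, 1 mg/ml in 0.5% methyl cellulose. Plasma sampled at 0.25, 0.5, 1, 2, 4, 6 and 8 h. Plasma (0.1 ml) deproteinized with MeOH/HClO4 (500:1, 0.2 ml), spun 12,000 rpm for 5 min, filtered. Bioavailability set against the 1 mg/kg iv dosing.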

[2] = AUC in Sprague-Dawley rat at 1 mg/kg, iv; assay type: ADME, organism-based; parameters: dose 1 mg/kg, route intravenous; settings: plasma
Summary of the method: (§2)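 Fasted SD rats (n = 3, 290–260 g) given 1 mg/kg iv, dosing solution 1 mg/ml in 30% DMSO/5% glucose. Blood sampled at 0.25, 0.5, 1, 2, 4, 6 and 8 h. Plasma (0.1 ml) mixed with MeOH/HClO4 (500:1, 0.2 ml), centrifuged 12,000 rpm for 5 min and filtered. Plasma PK parameters derived from these samples.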

[3] = Tmax in Sprague-Dawley rat at 5 mg/kg, po; assay type: ADME, organism-based; parameters: dose 5 mg/kg, route oral; settings: in vivo; summary of the method: as §1
[4] = Volume of distribution at steady state in Sprague-Dawley rat at 1 mg/kg, iv; assay type: ADME, organism-based; parameters: dose 1 mg/kg, route intravenous; settings: in vivo, read-out: Vdss; summary of the method: as §2
[5] = Oral bioavailability in Sprague-Dawley rat at 5 mg/kg; assay type: ADME, organism-based; settings: in vivo; summary of the method: as §1
[6] = Cmax in Sprague-Dawley rat at 5 mg/kg, po; assay type: ADME, organism-based; parameters: dose 5 mg/kg, route oral; settings: in vivo; summary of the method: as §1
[7] = Total clearance in Sprague-Dawley rat at 1 mg/kg, iv; assay type: ADME, organism-based; parameters: dose 1 mg/kg, route intravenous; settings: in vivo; summary of the method: as §2
[8] = AUC in Sprague-Dawley rat at 5 mg/kg, po; assay type: ADME, organism-based; parameters: dose 5 mg/kg, route oral; settings: plasma; summary of the method: as §1
[9] = Half life in Sprague-Dawley rat at 1 mg/kg, iv; assay type: ADME, organism-based; parameters: dose 1 mg/kg, route intravenous; settings: in vivo; summary of the method: as §2
Cerebral cortex [10] = experiment: Protective effect against glutamate-induced neurotoxicity in fetal rat cerebral cortex after 24 hrs; assay type: functional, tissue-based
Summary of the method: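 Wistar fetal rat cortical neurons (E17–19) grown on polyethyleneimine-coated coverslips, 10 µM cytosine arabinoside added from day 6, used at 11–15 DIV. Exposed to 500 µM Glu for 10 min; compound present 1 h before, during and 24 h after. Viability by trypan blue exclusion, >200 cells per coverslip, five coverslips, mean ± SEM.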

[11] = Ratio of drug level in brain to plasma in Sprague-Dawley rat at 1 mg/kg, iv after 0.5 hr; assay type: ADME, organism-based; parameters: dose 1 mg/kg, route intravenous; settings: read-out: BPR
Summary of the method: (§3)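 SD rats (n = 3, fasted) given 1 mg/kg iv in 30% DMSO/5% glucose. Brain and blood taken at 0.5 and 2 h. Brain homogenized (20% saline). Brain homogenate or plasma (0.1 ml) treated with MeOH/HClO4 (500:1, 0.2 ml), centrifuged 12,000 rpm for 5 min, filtered. Brain-to-plasma concentration ratio calculated.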

Cerebral cortex [12] = experiment: Protective effect against glutamate-induced neurotoxicity in fetal rat cerebral cortex at 1 uM after 24 hrs; assay type: functional, tissue-based
Summary of the method: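 Primary cortical neurons from fetal Wistar rats (17–19 days gestation), used after 11–15 days in vitro; cytosine arabinoside 10 µM added at day 6. Compound present 1 h before, during and 24 h after 10 min exposure to 500 µM Glu. Viability by trypan blue exclusion (>200 cells/coverslip, five coverslips), % unstained cells; means ± SEM.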

[13] = Ratio of drug level in brain to plasma in Sprague-Dawley rat at 1 mg/kg, iv after 2 hrs; assay type: ADME, organism-based; parameters: dose 1 mg/kg, route intravenous; settings: read-out: BPR; summary of the method: as §3

| SMILES | half-life [1] [min] | AUC [2] [ng·h/mL] | Tmax [3] [min] | Vd [4] [L/kg] | bioavailability [5] [%] | Cmax [6] [ng/mL] | clearance [7] [mL/min/kg] | AUC [8] [ng·h/mL] | half-life [9] [min] | Activity (Cerebral cortex [10]) | Kp at 0.5 h [11] | Activity (Cerebral cortex [12]) | Kp at 2 h [13] |
| --- | --- | --- | --- | --- | --- | --- | --- | --- | --- | --- | --- | --- | --- |
| C[S@@+]([O-])C[C@H]1[C@H]2CC[C@@]3(CC[C@H]4[C@@](C)(CCC[C@]4(C)C(=O)O)[C@@H]3C2)[C@@H]1O [SEROFENDIC ACID B] | 234 | 2780 | 19.8 | 0.33 | 41 | 2050 | 6 | 5640 | 39 | Active | 0.021 |  |  |
| C[C@]12N[C@H](Cc3ccccc31)c1ccccc12 |  |  |  |  |  |  |  |  |  |  |  | Active |  |
| C[S@+]([O-])C[C@H]1[C@H]2CC[C@@]3(CC[C@H]4[C@@](C)(CCC[C@]4(C)C(=O)O)[C@@H]3C2)[C@@H]1O [SEROFENDIC ACID A] |  | 1950 |  | 0.33 |  |  | 8.67 |  | 28.8 | Active |  |  |  |
| COC(=O)[C@@]1(C)CCC[C@@]2(C)[C@@H]3C[C@@H]4CC[C@@]3(CC[C@@H]21)[C@H](O)[C@H]4C[S+](C)[O-] (stereo partly drawn) [SEROFENDIC ACID METHYLESTER] |  | 1440 |  | 0.57 |  |  | 14.7 |  | 33 |  | 2.2 |  | 2.21 |
